DAGLB inh: diacylglycerol lipase beta (human) inhibition; HEK293T DAGLB membrane lysate, EnzChek fluorogenic substrate; Q8NCG7; inhibition, % at 5.17 µM; 340,000 tested, 0.059% active; in the data active = inhibition above about 34%;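 also: 0% = enzyme with vehicle and 100% = wells lacking enzyme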
GPR7 antag: human neuropeptides B/W receptor 1 antagonism. P48145. GPR7-expressing cells, fluorescence antagonist assay. inhibition, % at 4.4 µM. 290,000 tested, 1.1% active; in the data active = inhibition above about 16%, passing the limit was not always enough;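 also: cells stimulated with the agonist NPW; 0% = agonist with vehicle and 100% = vehicle without agonist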
HCV core dimer: blocks dimerization of HCV core protein; AID 1899; TR-FRET GST/Flag-core106 dimerization, 1536-well; 300,000 tested, 0.33% active; inhibition, % at 5 µM;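 active = inhibition above the mean of all tested compounds plus 3 SD, set per screening campaign, cut at about 45% in these data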
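test system = GST/Flag-tagged HCV core106 proteins | probe or stimulus = Eu donor and XL665 acceptor anti-tag antibodies | times = compound-protein-antibody incubation 4 h at 22.5 °C | signal = TR-FRET, excitation 340 nm, emission 617 and 671 nm | measure = percent inhibition of core106 dimerization signal | controls = wells lacking GST-core106 and wells with excess unlabelled core106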
GRK2 aptamer HTS: human GRK2 inhibition via aptamer displacement; 330,000 tested, 0.59% active; P25098; AID 488847; bead flow cytometry, FAM-aptamer displacement from GRK2; inhibition of aptamer binding, % at 10 µM;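 active = inhibition of aptamer binding above 40%, roughly 3 SD of noise, on plates passing a quality check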;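 also: median bead fluorescence of bound FAM aptamer so fluorescent compounds give negative values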
Target sequence (P25098 whole entry, looked up): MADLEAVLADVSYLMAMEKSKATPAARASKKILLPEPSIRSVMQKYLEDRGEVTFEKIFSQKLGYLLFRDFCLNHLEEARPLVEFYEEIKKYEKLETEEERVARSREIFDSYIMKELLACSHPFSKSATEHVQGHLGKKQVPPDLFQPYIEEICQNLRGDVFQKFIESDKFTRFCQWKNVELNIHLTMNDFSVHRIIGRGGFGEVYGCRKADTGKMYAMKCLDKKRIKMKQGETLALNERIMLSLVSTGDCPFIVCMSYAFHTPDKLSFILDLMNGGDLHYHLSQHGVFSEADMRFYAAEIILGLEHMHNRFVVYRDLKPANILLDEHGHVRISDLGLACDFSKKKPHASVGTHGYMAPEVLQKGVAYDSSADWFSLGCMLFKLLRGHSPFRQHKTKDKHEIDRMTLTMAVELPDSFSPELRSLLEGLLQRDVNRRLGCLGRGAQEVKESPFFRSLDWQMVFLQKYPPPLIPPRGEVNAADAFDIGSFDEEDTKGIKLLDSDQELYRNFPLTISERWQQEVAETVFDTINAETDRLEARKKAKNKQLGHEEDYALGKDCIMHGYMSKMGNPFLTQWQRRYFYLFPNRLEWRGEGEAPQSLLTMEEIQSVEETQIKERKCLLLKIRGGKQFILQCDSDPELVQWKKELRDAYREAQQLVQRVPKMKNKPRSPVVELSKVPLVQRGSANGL
FID counter: counter-screen for HCV NS3 helicase inhibitors: DNA intercalator displacement; DNA fluorescent intercalator displacement, fluorescence; inhibition, % at 7.9 µM; 290,000 tested, 0.17% active; AID 1845; in the data active = inhibition above about 37%;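 also: 0% = vehicle and 100% = reference compound; higher means more ethidium bromide displaced from hairpin DNA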
HCV NS3 hel inh: inhibitors of Hepatitis C virus NS3 helicase. NS3 helicase DNA unwinding, Cy5 molecular beacon fluorescence. AID 1800. inhibition, % at 10.9 µM. 290,000 tested, 0.56% active;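 active = inhibition above the mean of all tested compounds plus 3 SD, set per campaign, cut at about 35% in these data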;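 also: 0% = DMSO wells and 100% = thioflavine S control wells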
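test system = hepatitis C virus NS3 helicase domain fragment enzyme | reagent = annealed dual-labelled DNA beacon duplex, ATP-started | times = 1 h at 25 °C | detection = Cy5 fluorescence, 0 and 60 min reads | read-out basis = percent inhibition from t60/t0 fluorescence ratio | control set = DMSO and thioflavine S | replication = one well per compound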
The depositor's hits bear a star; · = no result shown. Only some compounds are listed: those with a hit (about 2.2% of all), similar ones and a draw of the others.

SMILES | DAGLB inh | GPR7 antag | HCV core dimer | GRK2 aptamer HTS | FID counter | HCV NS3 hel inh
CCOC(=O)N1CCN(C(=O)c2cn(-c3ccc(C)c(C)c3)c(=O)c3ccccc23)CC1 | 0 | 75* | · | · | -28 | 11
COc1ccccc1NC(=O)CSc1nnnn1C1CCCCC1 | -6 | 9 | 8 | 0 | -26 | 3
CN(C)CCCNC(=S)NCC(c1ccc(Cl)cc1Cl)c1c[nH]c2ccccc12 (stereo unspecified) | 3 | 75* | -9 | 0 | 28 | -77
Cn1c(=O)c(C(=O)NNC(=O)c2ccc(Br)cc2)c(O)c2ccccc21 | 4 | -6 | 5 | 47* | -15 | -36
CC(=O)NN1C(=O)/C(=C\c2ccc(O)cc2)SC1=S | 0 | -1 | -17 | 79* | 4 | -6
CCCCCCn1c(=O)n2n(c1=O)[C@@H]1CN(S(=O)(=O)c3ccc(C)cc3)C[C@]1(O)[C@@H](OC(=O)NC1CCCC1)C2 | -6 | · | · | · | · | ·
N#C/C(=C(/O)CCl)c1nc(-c2ccccc2)cs1 | 4 | 19* | 21 | 2 | -2 | 2
COc1c(F)c(F)c(C(=O)O)c(Nc2cccc(C)c2)c1F | · | -6 | 4 | 1 | -26 | 30
CCOc1ccc(S(=O)(=O)N2CCc3ccccc3C2)cc1 | -13 | 20* | 7 | 0 | -13 | -1
Cc1cc(N2C(=O)C(O)=C(C(=O)c3ccc(C)o3)C2c2cccc(Cl)c2)no1 (stereo unspecified) | 7 | · | · | · | · | ·
Cc1ccc2nc(NC(=O)c3ccc(N4C(=O)CCC4=O)cc3)sc2c1 | 0 | 10 | 48* | 2 | 11 | 2
Clc1ccc(CNCC2CCCO2)cc1 (stereo unspecified) | -4 | -14 | · | 0 | 0 | 7
CC(C1CC2CCC1C2)N1CC(O)=C(c2nc3ccccc3[nH]2)C1=N (stereo unspecified) | 0 | 21* | 1 | 0 | -11 | 11
COc1ccc(-c2[nH]nc3nc(N4CCN(C(=O)c5ccoc5)CC4)cc(C(F)(F)F)c23)cc1 | -2 | · | · | · | · | ·
O=Cc1cnc(N2CCN(c3ccccc3)CC2)s1 | 1 | -8 | 3 | 1 | -7 | 15
N#Cc1ccsc1NC(=O)CSc1ncnc2ccccc12 | -5 | -10 | 80* | 0 | -16 | 18
CCNS(=O)(=O)c1ccc(CCC(N)=O)cc1 | -5 | 19* | -3 | 2 | -2 | 2
Cc1cccc(OC2CCN(Cc3nc(CC4CC4)no3)CC2)c1 | -7 | 20* | 3 | 0 | -8 | 6
CC1=C(C)CC(C(=O)NCc2cccc(Cl)c2)C(C(=O)O)C1 (stereo unspecified) | 0 | 9 | -5 | 0 | -18 | 10
CC(C)N1CCC2(CC1)C(C#N)=C(N)NC(S)=C2C#N | · | -12 | -12 | 58* | 22 | 3
COc1ccc2oc(=O)c(-c3csc(Nc4ccc(O)cc4)n3)cc2c1 | 5 | 3 | -12 | 9 | 9 | -12
COc1ccccc1S(=O)(=O)CC(O)COc1ccc(F)cc1Cl (stereo unspecified) | 0 | -14 | -1 | 0 | -10 | 0
CCCCNC(=O)COC(=O)c1c2c(nc3ccccc13)CCC2 | 2 | -9 | 33 | 8 | -23 | 12
O=C(Cc1ccc(S(=O)(=O)N2CCOCC2)s1)Nc1nc2c(s1)CCCC2 | 2 | -6 | 84* | 0 | -12 | 23
CC(=O)NNC(=O)CN1C(=O)/C(=C/c2ccccc2)SC1=S | 0 | 21* | -2 | 0 | -3 | -7
SMILES | DAGLB inh | GPR7 antag | HCV core dimer | GRK2 aptamer HTS | FID counter | HCV NS3 hel inh
Fc1cc(Br)ccc1COc1ccc(-c2nnco2)cc1 | 1 | -12 | 7 | 0 | -27 | -1
CCNC(=O)c1cc2c(=O)n3cccc(C)c3nc2n(Cc2ccc(C)cc2)c1=N | -1 | -6 | 9 | 1 | -3 | -2
CCNC(=O)CSc1ncnc2sccc12 | -2 | 8 | 58* | 0 | 2 | 8
CN(C)S(=O)(=O)c1ccc(C(=O)OCC(=O)NCc2ccco2)cc1 | -2 | -1 | 6 | 5 | -5 | -3
CCN1C[C@@H]2[C@@H]3C(=O)N(Cc4ccccc4)C(=O)[C@@H]3[C@](Cc3ccccc3)(C1=O)N2C(=O)c1ccc(Cl)cc1 | 1 | · | · | · | · | ·
O=C(NCCc1ccccc1)C(=O)NCC1OCCCN1S(=O)(=O)c1ccc(F)cc1 (stereo unspecified) | 0 | -10 | 8 | 4 | -33 | 2
COc1cc(/C=C2/C(=O)NN(c3ccc(Cl)cc3)C2=O)cc(Br)c1O | 22 | -4 | -6 | 7 | -12 | 23
Cc1onc(-c2ccccc2Cl)c1C(=O)N(C)Cc1ccccc1 | -4 | -12 | · | 0 | -21 | -2
